According to ChEMBL document CHEMBL1909618, “Non-steroidal dissociated glucocorticoid agonists: indoles as A-ring mimetics and function-regulating pharmacophores” (Bioorg Med Chem Lett, 2011):

How the values were obtained:
[1] = biological target: T1, Glucocorticoid receptor (Homo sapiens) (UniProt P04150); experiment: Agonist activity at glucocorticoid receptor in HFF assessed as inhibition of IL1-induced IL-6 production after 18 to 24 hrs relative to Dexamethasone; type: functional
T1 sequence (whole entry): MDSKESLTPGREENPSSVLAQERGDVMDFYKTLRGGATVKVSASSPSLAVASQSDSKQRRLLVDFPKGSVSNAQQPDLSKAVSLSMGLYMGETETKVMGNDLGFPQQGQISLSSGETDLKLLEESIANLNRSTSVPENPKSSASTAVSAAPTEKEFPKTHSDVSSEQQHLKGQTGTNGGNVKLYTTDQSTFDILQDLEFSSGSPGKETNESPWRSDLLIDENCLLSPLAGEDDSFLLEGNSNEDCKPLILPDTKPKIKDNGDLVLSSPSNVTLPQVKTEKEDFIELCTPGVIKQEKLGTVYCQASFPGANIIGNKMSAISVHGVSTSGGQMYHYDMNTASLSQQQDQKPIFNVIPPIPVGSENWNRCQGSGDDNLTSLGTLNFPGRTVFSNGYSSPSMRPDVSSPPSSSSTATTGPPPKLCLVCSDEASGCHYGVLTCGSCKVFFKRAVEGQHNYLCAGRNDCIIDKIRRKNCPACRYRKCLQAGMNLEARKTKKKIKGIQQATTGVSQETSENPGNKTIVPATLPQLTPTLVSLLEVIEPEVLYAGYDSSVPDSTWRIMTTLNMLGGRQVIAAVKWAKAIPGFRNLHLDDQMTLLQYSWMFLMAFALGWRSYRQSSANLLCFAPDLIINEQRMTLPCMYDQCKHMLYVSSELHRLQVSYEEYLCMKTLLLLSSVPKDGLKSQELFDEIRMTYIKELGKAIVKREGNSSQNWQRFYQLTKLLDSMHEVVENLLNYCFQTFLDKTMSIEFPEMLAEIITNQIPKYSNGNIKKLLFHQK
Method in brief: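 Human foreskin fibroblasts stimulated with IL-1 (1 ng/mL) in the presence of test compound, incubated at 37 °C for 18–24 h. IL-6 in the culture medium was quantified by electrochemiluminescence, DELFIA or ELISA. IC50 and % maximal efficacy were reported.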

Glucocorticoid receptor [2] = biological target: T2, Glucocorticoid receptor (Homo sapiens, UniProt P04150); experiment: Transactivation activity of glucocorticoid receptor in HFF assessed as induction of aromatase activity by measuring beta-estradiol activity after 18 to 24 hrs by ELISA
T2 sequence (P04150 whole entry): T1 sequence (whole entry)

[3] = biological target: T1, Glucocorticoid receptor (Homo sapiens); experiment: Transactivation activity of glucocorticoid receptor in HFF assessed as induction of aromatase activity by measuring beta-estradiol activity after 18 to 24 hrs by ELISA relative to Dexamethasone
Homo sapiens [4] = species on record: Homo sapiens; experiment: Selectivity ratio of IC50 for human recombinant glucocorticoid receptor to IC50 for human recombinant progesterone receptor
Homo sapiens [5] = species on record: Homo sapiens; experiment: Selectivity ratio of IC50 for human recombinant glucocorticoid receptor to IC50 for human recombinant mineralocorticoid receptor
Glucocorticoid receptor [6] = biological target: T2, Glucocorticoid receptor; experiment: Displacement of tetramethylrhodamine-labeled Dexamethasone from human recombinant glucocorticoid receptor expressed in baculovirus infected insect cells by fluorescence polarization assay
Progesterone receptor = biological target: T3, Progesterone receptor (Homo sapiens, UniProt P06401); experiment: Displacement of tetramethylrhodamine-labeled RU-486 from human recombinant progesterone receptor expressed in baculovirus infected insect cells by fluorescence polarization assay
T3 sequence (P06401 whole entry): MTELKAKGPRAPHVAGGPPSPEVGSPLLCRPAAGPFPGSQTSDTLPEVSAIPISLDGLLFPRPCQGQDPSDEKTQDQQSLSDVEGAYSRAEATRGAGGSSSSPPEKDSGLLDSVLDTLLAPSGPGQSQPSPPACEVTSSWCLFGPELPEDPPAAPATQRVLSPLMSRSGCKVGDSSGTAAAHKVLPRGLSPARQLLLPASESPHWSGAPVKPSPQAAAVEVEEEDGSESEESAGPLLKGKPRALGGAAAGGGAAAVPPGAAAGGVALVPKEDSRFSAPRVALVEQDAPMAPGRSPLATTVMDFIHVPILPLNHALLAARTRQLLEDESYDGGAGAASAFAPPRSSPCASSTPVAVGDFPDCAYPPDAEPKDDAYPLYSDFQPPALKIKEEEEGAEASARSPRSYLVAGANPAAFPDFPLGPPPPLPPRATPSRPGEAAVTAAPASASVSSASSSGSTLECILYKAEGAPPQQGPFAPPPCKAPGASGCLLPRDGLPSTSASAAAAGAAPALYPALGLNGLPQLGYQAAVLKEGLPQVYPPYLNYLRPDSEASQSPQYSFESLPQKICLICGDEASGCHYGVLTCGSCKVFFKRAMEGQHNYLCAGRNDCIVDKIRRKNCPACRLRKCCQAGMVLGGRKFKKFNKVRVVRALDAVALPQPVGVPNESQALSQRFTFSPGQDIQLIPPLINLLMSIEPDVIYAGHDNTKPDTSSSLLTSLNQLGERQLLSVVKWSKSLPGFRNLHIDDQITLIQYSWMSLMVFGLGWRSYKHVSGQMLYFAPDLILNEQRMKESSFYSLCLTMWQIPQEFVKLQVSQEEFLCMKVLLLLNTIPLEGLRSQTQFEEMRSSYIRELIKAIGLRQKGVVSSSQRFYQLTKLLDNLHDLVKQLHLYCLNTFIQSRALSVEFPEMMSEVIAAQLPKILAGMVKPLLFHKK
Method in brief: (§1)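 Fluorescence polarization competition assays with recombinant human receptors in lysates of baculovirus-infected insect cells. Reactions contained 1% DMSO and ran 1 h at room temperature.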

[7] = biological target: T4, Mineralocorticoid receptor (Homo sapiens, UniProt P08235); experiment: Displacement of tetramethylrhodamine-labeled Dexamethasone from human recombinant mineralocorticoid receptor expressed in baculovirus infected insect cells by fluorescence polarization assay; method in brief: as §1
T4 sequence (P08235 whole entry): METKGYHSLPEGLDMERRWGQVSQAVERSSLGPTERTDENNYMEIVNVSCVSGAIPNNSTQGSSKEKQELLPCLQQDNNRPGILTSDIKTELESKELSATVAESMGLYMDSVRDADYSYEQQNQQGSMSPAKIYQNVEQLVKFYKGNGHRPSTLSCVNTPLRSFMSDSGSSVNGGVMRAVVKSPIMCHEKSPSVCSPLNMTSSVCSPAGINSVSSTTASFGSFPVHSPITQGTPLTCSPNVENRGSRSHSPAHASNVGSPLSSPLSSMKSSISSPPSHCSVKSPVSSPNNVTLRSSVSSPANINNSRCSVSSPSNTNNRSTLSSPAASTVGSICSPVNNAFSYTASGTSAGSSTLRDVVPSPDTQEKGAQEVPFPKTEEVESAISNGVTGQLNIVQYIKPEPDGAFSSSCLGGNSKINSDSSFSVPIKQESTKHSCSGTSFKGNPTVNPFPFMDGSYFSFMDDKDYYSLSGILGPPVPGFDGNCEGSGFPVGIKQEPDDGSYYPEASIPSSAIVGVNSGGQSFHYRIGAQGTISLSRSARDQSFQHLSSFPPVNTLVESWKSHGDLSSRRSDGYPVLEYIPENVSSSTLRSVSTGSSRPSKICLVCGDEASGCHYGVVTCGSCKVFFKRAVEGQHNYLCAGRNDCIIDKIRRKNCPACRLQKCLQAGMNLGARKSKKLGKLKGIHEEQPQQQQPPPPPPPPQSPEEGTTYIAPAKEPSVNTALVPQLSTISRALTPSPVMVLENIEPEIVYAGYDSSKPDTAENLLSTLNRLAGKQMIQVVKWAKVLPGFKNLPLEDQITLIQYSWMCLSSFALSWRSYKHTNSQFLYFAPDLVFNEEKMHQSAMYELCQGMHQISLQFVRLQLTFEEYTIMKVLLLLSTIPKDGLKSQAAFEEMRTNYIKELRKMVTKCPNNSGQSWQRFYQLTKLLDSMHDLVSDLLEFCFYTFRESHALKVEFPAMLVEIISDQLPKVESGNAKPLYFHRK

Glucocorticoid receptor [8] = biological target: T2, Glucocorticoid receptor; experiment: Agonist activity at glucocorticoid receptor in HFF assessed as inhibition of IL1-induced IL-6 production after 18 to 24 hrs; type: functional
Glucocorticoid receptor [9] = biological target: T2, Glucocorticoid receptor; experiment: Agonist activity at glucocorticoid receptor in human HeLa cells transfected with luciferase gene linked to MMTV promoter assessed as luciferase transactivation activity; type: functional, cell-based
[10] = biological target: T1, Glucocorticoid receptor (Homo sapiens); experiment: Agonist activity at glucocorticoid receptor in human HeLa cells transfected with luciferase gene linked to MMTV promoter assessed as luciferase transactivation activity relative to Dexamethasone; type: functional, cell-based
Method in brief: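 HeLa cells stably carrying an MMTV-luciferase construct were exposed to compound for 6 h at 37 °C, 5% CO2. Cells were then lysed and luminescence read with a Steady-Glo reagent. EC50 and % maximal efficacy were reported.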

SMILES | Efficacy [1] [%] | EC50 (Glucocorticoid receptor [2]; read-out: EC50) [nM] | Efficacy [3] [%] | Ratio IC50 (Homo sapiens [4]) | Ratio IC50 (Homo sapiens [5]) | IC50 (Glucocorticoid receptor [6]) [nM] | IC50 (Progesterone receptor) [nM] | IC50 [7] [nM] | IC50 (Glucocorticoid receptor [8]) [nM] | EC50 (Glucocorticoid receptor [9]) [nM] | Efficacy [10] [%] | EC50 (Glucocorticoid receptor [2])
COc1ccc(F)cc1C(C)(C)CC(O)(Cc1cc2ccc(C#N)cc2[nH]1)C(F)(F)F (racemic) | 91 | 113 | 98 | 30 | 30 | 14 | 395 | 435 | 14 |  |  | 
COc1ccc(F)cc1C(C)(C)CC(O)(Cc1cc2cc(C#N)ccc2[nH]1)C(F)(F)F (racemic) | 89 | 28 | 81 | 100 | 50 | 8 | 815 | 415 | 11 |  |  | 
COc1ccc(F)cc1C(C)(C)CC(O)(Cc1cc2c(C#N)cccc2[nH]1)C(F)(F)F (racemic) | 91 | 21 | 91 | 90 |  | 5 | 440 | 225 | 8 |  |  | 
COc1ccc(F)cc1C(C)(C)C[C@@](O)(Cc1cc2cc(C#N)ccc2[nH]1)C(F)(F)F | 90 | 6 | 71 |  |  | 1 | 155 | 45 | 3 | 36 | 10 | 
CC(C)(CC(O)(Cc1cc2ccccc2[nH]1)C(F)(F)F)c1cc(S(C)(=O)=O)cc2c1OCC2 (racemic) | 84 |  |  | > 300 | 100 | 6 | > 2000 | 610 | 100 | > 2000 | 20 | 
CC(C)(CC(O)(Cc1cc2ccccc2[nH]1)C(F)(F)F)c1cc(C#N)cc2c1OCC2 (racemic) | 65 | 356 | 55 | 50 |  | 15 | 710 | 405 | 104 |  |  | 
CC(C)(CC(O)(Cc1cc2ccccc2[nH]1)C(F)(F)F)c1cc(F)cc2c1OCC2 (racemic) | 90 | 125 | 98 |  |  | 8 | 255 | 265 | 21 |  |  | 
CCc1cccc2[nH]c(CC(O)(CC(C)(C)c3cc(F)ccc3OC)C(F)(F)F)cc12 (racemic) | 90 |  | 49 | 30 |  | 28 | 1000 | 790 | 88 |  |  | Not Active
COc1ccc(F)cc1C(C)(C)CC(O)(Cc1cc2cc(C(F)(F)F)ccc2[nH]1)C(F)(F)F (racemic) | 77 | 640 | 65 |  |  | 290 | > 2000 | > 2000 | 191 |  |  | 
COc1ccc(F)cc1C(C)(C)CC(O)(Cc1cc2ccc(C)cc2[nH]1)C(F)(F)F (racemic) | 60 | 976 | 70 |  |  | 38 | 1250 | 720 | 334 |  |  | 
COc1ccc(F)cc1C(C)(C)CC(O)(Cc1cc2ccc(F)cc2[nH]1)C(F)(F)F (racemic) | 94 | 33 | 84 |  |  | 30 | 265 | 350 | 29 |  |  | 
